Screens as filed in PubChem.
Only some compounds are listed: those with a hit (about 1.9% of all), similar ones and a draw of the others.
PLCb3 inh: human PLC-beta3 inhibitors, primary screen, biochemical, fluorescence; inhibition, % at 12.2 µM; Purified PLC-beta3, fluorogenic substrate; 1-phosphatidylinositol 4,5-bisphosphate phosphodiesterase beta-3 (Homo sapiens), Q01970; actives 0.18% (n = 370,000); in the data active means inhibition above about 11%
PLC-gamma1 inh: PLC-gamma1 enzyme inhibitors, primary screen, biochemical, fluorescence, purified enzyme. 1-phosphatidylinositol 4,5-bisphosphate phosphodiesterase gamma-1 (Homo sapiens), P19174. fluorogenic substrate. inhibition, % at 12.2 µM. actives 0.84% (n = 370,000). AID 720700, 2013
ASAP1 inh: inhibitors of human ASAP1 ArfGAP activity, primary screen, biochemical, fluorescence polarization; Arf-GAP with SH3 domain, ANK repeat and PH domain-containing protein 1 (Homo sapiens), …; ASAP1-stimulated ARF1 GTP hydrolysis, GDP FP detection; inhibition, % at 16.5 µM; actives 0.19% (n = 360,000); AID 624377, 2012; in the data active means inhibition above about 25%
HGIII-sPLA2 inh: human group III sPLA2 inhibitors, primary screen, biochemical, QFRET, BODIPY PC-A2 liposome substrate; Group 3 secretory phospholipase A2 (Homo sapiens), Q9NZ20; AID 743126, 2013; inhibition, % at 12.2 µM; actives 0.56% (n = 370,000); QFRET BODIPY PC-A2 liposome hydrolysis, fluorescence;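 active means inhibition above mean plus 3 SD of compounds lying within the high and low control bounds, cut at about 19% in these data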
ARFGAP1 inh: inhibitors of rat ARFGAP1 GAP activity, primary screen, biochemical, fluorescence polarization, GDP tracer. AID 651572, 2012. inhibition, % at 16.5 µM. Arfgap1-stimulated ARF1 GTP hydrolysis, GDP FP detection. actives 0.26% (n = 360,000). ADP-ribosylation factor GTPase-activating protein 1 (Rattus norvegicus), Q62848;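 active means inhibition above a per-plate limit, mean inhibition of low control wells plus 3 SD, cut at about 25% in these data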
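System: truncated rat Arfgap1 GAP domain / Medium: HEPES-based buffer, pH 7.5 / Also added: N-terminally truncated human ARF1-GTP substrate / Incubation: enzyme reaction 120 min at 25 °C after 20 min preincubation / Measured by: FP of antibody-bound GDP Alexa 633 tracer, ex 620/em 688 nm / Replicates: singlicate, each compound tested once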
PLCg1 ctr: PLC-gamma1 enzyme inhibitors, counter-screen for PLC-beta3 inhibitor project, biochemical, fluorescence; shares compounds with PLC-gamma1 inh; purified PLC-gamma1, fluorogenic substrate; inhibition, % at 12.3 µM; actives 3.1% (n = 3,300)
PLCb3 confirm: PLC-beta3 inhibitor confirmation, biochemical, fluorescence, purified enzyme; shares compounds with PLC-gamma1 inh; fluorogenic substrate fluorescence; inhibition, % at 12.3 µM; actives 1% (n = 3,300); in the data active means inhibition above about 11%
Hits are given with their value; n = inactive; x = no result given; ! = not confirmed by another sample. Unless noted, no stated cut-off is given here; in the data, active means inhibition above about 9.5%; inactive means the rest.

SMILES | PLCb3 inh | PLC-gamma1 inh | ASAP1 inh | HGIII-sPLA2 inh | ARFGAP1 inh | PLCg1 ctr | PLCb3 confirm
CN(C)C(=O)CSc1nnc(CCN)o1 | n | 12.9 | n | n | n | n | n
C=CCN1C(=O)[C@@H](CC(=O)NCc2cccc3ccccc23)[C@]2(C(=O)OC)CCCCC=C12 | n | n | x | n | x | x | x
Cc1ccc(S(=O)(=O)N2CCN(CC(=O)NC3CCCc4ccccc43)CC2)cc1C (stereo not given) | n | 11.0! | n | n | n | n | n
COc1ccc(/C=N\NC(=O)CN2CCN(Cc3ccccc3)CC2)cc1OCc1ccccc1 | n | n | x | n | x | x | x
O=C1CCCN2N=C(SCC(=O)Nc3nccs3)SC2=N1 | n | n | n | n | n | x | x
COc1cc(Cl)cc(C(c2c(C(=O)O)[nH]c3ccccc23)c2c(C(=O)O)[nH]c3ccccc23)c1O | n | 10.7 | n | n | n | n | n
COC(=O)c1cc2c(c3c4cc(OC)ccc4n(S(=O)(=O)c4ccc(OC)cc4)c13)C(=O)N(Cc1ccco1)C2 | n | n | n | n | n | x | x
O=S(=O)(CC1NCc2cc(F)ccc21)NCc1ccc(F)cc1 (stereo not given) | n | n | x | n | x | x | x
CCOc1cc(/C=N/NC(=O)c2ccncc2)ccc1OS(C)(=O)=O | n | n | n | n | n | x | x
COCCCNCC1C(Oc2ccc(Cl)cc2)C(=O)N1c1ccccc1C (stereo not given) | n | 9.9 | n | n | n | n | n
CC1(C(=O)Nc2ccc(Cl)c(Cl)c2)CCN1C(=O)C1CCCCC1 (stereo not given) | n | 16 | n | n | n | n | n
COc1ccc([C@@]23CCN=C2c2[nH]c4ccccc4c2CCN3)c(N)c1 | n | n | x | n | x | x | x
Cc1cccc(-c2cccc3c4c([nH]c23)[C@@H]2C[C@H](N(C)C(=O)Nc3ccccc3)[C@H]([C@H](C)O)CN2CC4)c1 | n | n | x | n | x | x | x
O=C(N/N=C/c1ccc(N2CCOCC2)c([N+](=O)[O-])c1)c1ccc(F)cc1 | n | n | n | n | n | x | x
COC(=O)c1sccc1S(=O)(=O)Nc1ccc(N2CCCCC2)cc1 | n | 9.6 | n | n | n | n | n
N/C(Cc1ccc(Cl)c(Cl)c1)=N\OC(=O)c1cccs1 | 12 | n | n | n | n | n | n
O=C(CN1C(=O)C2CCCCN2C(=O)c2ccccc21)N1CCCC1 (stereo not given) | n | n | x | n | x | x | x
NC(=O)NC(=O)COC(=O)CCSc1ccccc1 | 11 | n | n | n | n | n | n
CCOC(=O)c1sc(N)c(C#N)c1CSc1nc2ccc(OCC)cc2[nH]1 | n | 12.8 | n | n | n | n | n
CCC(C(=O)NCCCN1CCN(C)CC1)n1nc(C)c2sc3ccccc3c2c1=O (stereo not given) | n | 9.6 | n | n | n | n | n
CN(C)C=Nc1nc2c(Br)ccc(Br)c2cc1C(=O)NCC(C)(C)C | n | n | x | n | x | x | x
COc1cc2c(c(OC)c1OC)C1(CCCCC1)CC2NCC=C(C)C (stereo not given) | n | n | n | n | n | x | x
CC(=O)Nc1ccc(NC(=O)C2C3CCC(C3)C2C(=O)O)cc1 (stereo not given) | n | n | n | n | n | x | x
CN1CCOc2ccc(S(=O)(=O)NCCc3ccc(Cl)cc3)cc21 | n | 13 | n | n | n | n | n
COC(=O)[C@]12C[C@H](CC(=O)N3CCCCC3)C(=O)N(CCC3=CCCCC3)C1=C[C@H](C1CCCC1)O[C@@H]2C | n | 11 | x | n | x | n | n
SMILES | PLCb3 inh | PLC-gamma1 inh | ASAP1 inh | HGIII-sPLA2 inh | ARFGAP1 inh | PLCg1 ctr | PLCb3 confirm
COC(=O)C1CN(Cc2ccc(F)cc2)CCS(=O)(=O)N1Cc1cn(Cc2ccc(Cl)cc2)nn1 (stereo not given) | n | n | x | n | x | x | x
O=C(CSCC(=O)N1CCOCC1)Nc1ccccc1 | n | 11 | n | n | n | n | n
O=C(Nc1ccc(F)cc1F)c1c(C(F)(F)F)ccnc1Oc1ccccc1 | n | 11 | n | n | n | n | n
O=C(Nc1ccccc1Br)c1cccc2ccccc12 | n | n | n | n | n | x | x
Cc1cc(C)cc(NC(=O)C2(c3cccs3)CCOCC2)c1 | n | 9.8 | n | n | n | n | n
CCN(CC)C(=O)CC[C@@H]1CC[C@]2(CCCN(Cc3cccc4ccccc34)C2)O1 | n | n | x | n | x | x | x
COC(=O)c1ccc(N2CCOCC2)c(NC(=O)Nc2cccc(OC)c2)c1 | n | n | n | n | n | x | x
O=C(c1ccc(Cl)cc1[N+](=O)[O-])N1CCN(c2ccccn2)CC1 | 12 | n | n | n | n | n | n
CCN1CCCCC(NC(=O)COCc2ccccc2)C1=O (stereo not given) | n | n | x | n | x | x | x
COc1ccc(CCNC(=O)CN2C(=O)COc3ccc(S(=O)(=O)N4CCOCC4)cc32)cc1OC | n | 11.3 | n | n | n | n | n
O=C(NCc1cccs1)C1CCC(CNS(=O)(=O)c2cccc3cccnc23)CC1 (stereo not given) | n | n | x | n | x | x | x
CCOC(=O)c1c(C)nc2c(c1-c1ccc(OC)cc1)C(=O)CC(C)(C)C2 | n | n | n | n | n | x | x
CCOC(=O)c1c(C)[nH]c(C(=O)COC(=O)c2oc3ccccc3c2C)c1C | n | 10.4 | n | n | n | n | n
Cc1cccc(NC2=CC(=O)CC(C)(C)C2)c1C | n | 9.8 | n | n | n | n | n
O=C(NC(=S)NNC(=O)c1ccc(Cl)cc1Cl)c1cccnc1 | n | n | n | n | n | x | x
Cc1cc2c(=Cc3ccc(N(C)C)cc3)c3ccccc3n2[n+]1C | n | n | n | n | n | x | x
CN(C)S(=O)(=O)c1cc(NC(=O)COC(=O)CCc2ccccc2)ccc1Cl | n | n | n | n | n | x | x
COc1ccc(C(NC(C)=O)c2cc(Cl)c3cccnc3c2O)cc1OC (stereo not given) | n | n | n | n | n | x | x
